Compound activity: PubChem, several laboratories
APP 5'UTR act: activators of APP 5'UTR luciferase reporter, primary screen, SH-SY5Y cells. SH-SY5Y APP 5'UTR luciferase reporter, luminescence; zero percent = DMSO vehicle wells. activation, % at 2 µM. 1% of 190,000 active. AID 1276, 2008;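 active = activation above a set limit, based on mean plus 3 SD of controls, cut at about 140% in these data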
STAT3 activator: IL-6 driven STAT3 reporter potentiators, primary screen, U3A cells, luciferase, luminescence, MLSCN library. IL-6 STAT3-luciferase reporter; 100% = signal with IL-6 EC80 alone. activation (% of control), % at 5.6 µM. 0.91% of 190,000 active. AID 871, 2007;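 active = activation above the screen-wide mean of compound activation plus 3 SD, cut at about 130% in these data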;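 note: 0% = background luminescence of wells with medium and substrate only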
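Material: human U3A cells carrying STAT3-luciferase construct. Measured by: reporter luminescence signal. Timing: compound 1 h, then IL-6 6 h at 37 °C.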
NF-kB neuron act: activators of NF-kB expression in neurons, primary screen, cell-based, HTS. human neuronal cells, NF-kB reporter expression; hits give high values. fold change at 12.5 µM. 1.6% of 190,000 active. AID 1239, 2008; in the data active = fold change above about 3.3
STAT3 inh: IL-6 driven STAT3 reporter inhibitors, primary screen, U3A cells, luciferase, luminescence, MLSCN library; IL-6 STAT3-luciferase reporter; host cell line lacks STAT1; inhibition, % at 5.5 µM; 0.89% of 190,000 active; AID 862, 2007;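 active = inhibition above the mean inhibition across all screened compounds plus 3 SD, cut at about 44% in these data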;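 note: 0% = DMSO only wells and 100% = 100 µM nifuroxazide control wells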
STAT1 act: STAT1 signaling activators, primary screen, cell-based, HTS, luciferase reporter; NIH 3T3 STAT1-luciferase reporter, IFN-gamma, luminescence; 100% = IFN-gamma alone, no compound; 2.6% of 200,000 active; activation (% of control), % at 5.5 µM;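 active = activation above the screen-wide mean activation plus 3 SD, cut at about 130% in these data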;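 note: raw ratio to IFN-gamma control signal so 100% means no change and 0% no light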
STAT1 inh: STAT1 signaling inhibitors, primary screen, cell-based, HTS, luciferase reporter; NIH 3T3 STAT1-luciferase reporter, IFN-gamma, luminescence; 0.35% of 200,000 active; inhibition, % at 5.5 µM; AID 920, 2007;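 active = inhibition above a set limit, the mean inhibition across all tested compounds plus 3 SD, cut at about 34% in these data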;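 note: 0% = IFN-gamma with DMSO and 100% = IFN-gamma with 300 µM nifuroxazide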
Starred values were filed as active, the others as inactive; . = no result given. Most compounds without a hit are left out; they make up all but 5.1% or so of the library.

SMILES | APP 5'UTR act | STAT3 activator | NF-kB neuron act | STAT3 inh | STAT1 act | STAT1 inh
O=C(CSc1nnc(-c2ccc(O)cc2)o1)Nc1ccc2c(c1)OCCO2 | 135* | 85 | 1.9 | 21 | 101 | -1
CC(/C=C/c1ccccc1F)=N\NC(=O)c1ccccc1 | 80 | 92 | 2.7 | 12 | 133* | -38
O=C1C(C=NCCN2CCOCC2)=C(O)c2ccccc21 | 112 | 108 | 2 | -5 | 133* | -37
CCOc1ccc(-c2ccc(SCC(=O)Nc3nnc(C)s3)nn2)cc1 | 183* | 89 | 2.6 | 22 | 103 | -4
CCSc1nnc(NC(=O)C2CCN(S(=O)(=O)c3c(C)c(C)cc(C)c3C)CC2)s1 | -4 | 96 | 1.1 | 8 | 104 | -4
O=C(O)C1CC=CCC1C(=O)Nc1ccccc1 (configuration not stated) | 15 | 94 | 1.1 | 14 | 105 | -5
O=C(NCCCN1CCOCC1)c1cc(-c2cccs2)on1 | 22 | 120 | 7.3* | -21 | 119 | -21
Cc1ccc2nc(Cc3ccc(N)cc3)[nH]c2c1 | 160* | 112 | 1.5 | -2 | 131* | -35
COc1ccc(-c2cc(C(=O)NC(Cc3cc4ccccc4[nH]3)C(=O)O)c(C)o2)cc1OC (configuration not stated) | -8 | 122 | 1.4 | -20 | 108 | -11
CN=c1scc(-c2ccccc2F)n1/N=C/c1ccc[nH]1 | -55 | 9 | 0.2 | 110* | 10 | 97*
Cc1ccc(/C=N/n2cc(-c3ccccc3)[nH]c2=S)s1 | 23 | 115 | 1.6 | -7 | 129* | -34
Cc1nn(C2CCCO2)c(=O)nc1N (configuration not stated) | 22 | 95 | 1.3 | 10 | 105 | -7
O=C(CC(c1ccccc1)c1ccccc1)Nc1ccc(Cl)cn1 | 14 | 106 | 1.2 | -4 | 94 | 6
CC(=O)c1cccc(NC(=S)NC(=O)C(C)C)c1 | -2 | 100 | 1.1 | 1 | 105 | -6
O=c1c(=NNc2ccccc2Cl)c(=O)c2ccccc12 | 154* | 85 | 0.93 | 27 | 102 | -2
O=S(=O)(NCc1cn2ccsc2n1)c1ccc(Oc2ccccc2)cc1 | 9 | 52 | 0.77 | 62* | 79 | 23
CCOCC(=O)Nc1nc2ccc(C)cc2s1 | 96 | 77 | 3.4* | 30 | 124 | -26
CCCCCCCCNc1ncnc2ccccc12 | -19 | 26 | 0.85 | 89* | 75 | 28
CC(=O)c1ccc(NC(=O)C(C)n2nc(-c3ccccc3)c3cc(Cl)ccc32)cc1 (configuration not stated) | 12 | 105 | 0.81 | -6 | 95 | 5
COc1ccc2c(COC(=O)CNC(=O)C34CC5CC(CC(C5)C3)C4)cc(=O)oc2c1 | -14 | 106 | 1.1 | -7 | 100 | 1
Cc1nc2nc(C)c(CCC(=O)Nc3ccc4c(c3)OCO4)c(C)n2n1 | -4 | 99 | 1 | 2 | 99 | 1
CC1CN(Cc2ccccc2)C(C)CC1O (configuration not stated) | 18 | 100 | 0.93 | 5 | 99 | 0
CC1OC(Oc2ccc3ccc(=O)oc3c2-c2c(O)ccc3cc(Oc4ccc5ccc(=O)oc5c4)c(=O)oc23)C(O)C(O)C1O (configuration not stated) | -1 | 109 | 1.1 | -14 | 111 | -12
Cc1ccc(Nc2nc(N)nc(CSC(=S)N3CCOCC3)n2)cc1 | 46 | 121 | 2 | -18 | 126 | -28
COc1ccc2nc(/N=C(\N)NC(=O)C(C)(C)C)nc(C)c2c1 | 16 | 107 | 0.7 | -3 | 129* | -32
SMILES | APP 5'UTR act | STAT3 activator | NF-kB neuron act | STAT3 inh | STAT1 act | STAT1 inh
O=C1c2cc(S(=O)(=O)NCCCO)ccc2-c2ccc(S(=O)(=O)NCCCO)cc21 | 22 | 100 | 1.3 | 4 | 111 | -12
Cc1ccc(C)c(NC(NC(=O)c2ccccn2)C(Cl)(Cl)Cl)c1 (configuration not stated) | 9 | 103 | 1.1 | -2 | 100 | -2
COC(=O)Cc1ccc(NC(=O)c2ccc(C)c(C)c2)cc1 | 21 | 96 | 3.9* | 8 | 133* | -36
CN=c1scc(C)n1/N=C/c1ccc(O)cc1 | 93 | 85 | 12* | 25 | 114 | -16
Cc1[nH]c2ccccc2c1C(=O)C(=O)NCc1ccco1 | 4 | 96 | 1.2 | 13 | 94 | 5
CNc1cc([N+](=O)[O-])ccc1N/C=C/C(=O)c1ccc2c(c1)OCO2 | 9 | 135* | 1 | -38 | 135* | -39
CC(C)(C)c1ccc(C(=O)Nc2ccc(Cl)cc2)cc1 | 126 | 94 | 1.6 | 2 | 130* | -33
Cc1cc(C(=O)CN2C(=O)c3cccc(N)c3C2=O)c(C)n1Cc1cccs1 | . | 134* | 2.8 | -43 | 147* | -51
O=CN1CCN(C(=O)c2ccc(-c3nc4ccccc4s3)s2)CC1 | 90 | 76 | 3.8* | 31 | 129* | -33
COC(=O)c1ccc2nc(-c3cccc(N)c3)cn2c1 | 56 | 37 | 2.1 | 74* | 44 | 60*
CCOC(=O)c1sc(-c2ccccc2)nc1C | 41 | 104 | 1.4 | 0 | 135* | -42
COc1cccc(C(=O)C2CCCN(C(=O)CCC3=NNC(=O)CC3)C2)c1 (configuration not stated) | -8 | 100 | 1.2 | 2 | 109 | -12
Clc1ccc(Cn2ncc3c(NCCN4CCOCC4)ncnc32)cc1 | -10 | 98 | 0.76 | 5 | 93 | 7
CCOC(=O)C1=C(c2ccccc2)NC(=S)NC1C (configuration not stated) | 10 | 108 | 1 | -2 | 95 | 6
CCN(CCn1cccn1)C(=O)CCc1nnc(CCCc2ccccc2)o1 | 67 | 118 | 4.1* | -19 | 147* | -53
Fc1ccc(Nc2ccc(-c3ccc(F)cc3)nn2)cc1 | 81 | 98 | 2.7 | 10 | 139* | -45
O=C(/C=C/c1ccco1)Nc1nc(-c2ccccc2)cs1 | 93 | 97 | 1.5 | 1 | 133* | -37
Cn1cc(C(CC(=O)O)C(=O)O)c2ccccc21 (configuration not stated) | 5 | 126 | 0.93 | -22 | 89 | 12
C(=N\Nc1nc2ccccc2[nH]1)/c1ccncc1 | 10 | 107 | 1.1 | -3 | 128 | -30
